According to ChEMBL document CHEMBL4311966, “Sulfide, sulfoxide and sulfone bridged acyclic nucleoside phosphonates as inhibitors of the Plasmodium falciparum and human 6-oxopurine phosphoribosyltransferases: Synthesis and evaluation” (Eur J Med Chem, 2019):
pIC50, pKi: −log10 of the molar value.

Legend:
[1] = Inhibition of Plasmodium falciparum HGPRT using xanthine as substrate by Hanes-plot based method
Outline: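 Ki was determined for PfHGXPRT using xanthine as the substrate, under the conditions used for human HGPRT. The reaction was followed spectrophotometrically at 255 nm, with Δε 4670 M⁻¹ cm⁻¹. Km for xanthine was 189 ± 18 μM.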

[2] = Selectivity index, ratio of Ki for human HGPRT to Ki for Plasmodium falciparum HGPRT
[3] = molecular target: T1, Hypoxanthine-guanine phosphoribosyltransferase (Homo sapiens, UniProt P00492); assay: Inhibition of human HGPRT using Prib-PP as substrate by Hanes-plot based method
T1 sequence (P00492 whole entry): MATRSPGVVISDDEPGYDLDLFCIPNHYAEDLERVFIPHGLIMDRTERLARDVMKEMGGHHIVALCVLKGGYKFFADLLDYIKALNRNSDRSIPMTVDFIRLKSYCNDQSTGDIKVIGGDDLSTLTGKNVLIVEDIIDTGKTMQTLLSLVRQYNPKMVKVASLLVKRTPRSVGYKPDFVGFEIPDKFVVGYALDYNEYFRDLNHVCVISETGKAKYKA

[4] = system: Plasmodium falciparum; assay: Antimalarial activity against chloroquine-resistant Plasmodium falciparum W2 in erythrocytes assessed as reduction in 3H-hypoxanthine uptake incubated for 96 hrs and 3H-hypoxanthine added after 48 hrs of compound addition
[5] = Cytotoxicity against human CCRF-CEM cells assessed as cell viability at 10 uM; format: cell-based; settings: read-out: Activity
Outline: (§1)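 Percent viability of human HepG2 (hepatocellular carcinoma) and CCRF-CEM (T-cell leukemia) cells after exposure to a single fixed prodrug concentration of 10 μM, expressed relative to untreated control cells.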

[6] = Cytotoxicity against human HepG2 cells assessed as cell viability at 10 uM; format: cell-based; settings: read-out: Activity; outline: as §1
[7] = system: Plasmodium falciparum; assay: Antimalarial activity against Plasmodium falciparum D6 in erythrocytes assessed as reduction in 3H-hypoxanthine uptake incubated for 96 hrs and 3H-hypoxanthine added after 48 hrs of compound addition

| Compound | Ratio Ki [2] | pKi [3] | pKi [1] | pIC50 [4] | viability at 10 µM [5] | viability at 10 µM [6] | pIC50 [7] |
| --- | --- | --- | --- | --- | --- | --- | --- |
| CC(C)OC(=O)[C@H](Cc1ccccc1)NP(=O)(CSCCCn1cnc2c(=O)[nH]c(N)nc21)N[C@@H](Cc1ccccc1)C(=O)OC(C)C |  |  |  | 5.28 | 98% | 95% | 5.40 |
| O=c1[nH]cnc2c1ncn2CCCS(=O)(=O)CP(=O)(O)O | 10 | 4.34 | 5.35 |  |  |  |  |
| CC(C)OC(=O)[C@H](Cc1ccccc1)NP(=O)(CCSCCn1cnc2c(=O)[nH]c(N)nc21)N[C@@H](Cc1ccccc1)C(=O)OC(C)C |  |  |  | 5.36 | 106% | 83% | 5.27 |
| CC(C)OC(=O)[C@H](Cc1ccccc1)NP(=O)(CCSCCn1cnc2c(=O)[nH]cnc21)N[C@@H](Cc1ccccc1)C(=O)OC(C)C |  |  |  | 5.27 | 100% | 90% | 5.36 |
| O=c1[nH]cnc2c1ncn2CCS(=O)(=O)CCP(=O)(O)O | > 22 | < 4.05 | 5.40 |  |  |  |  |
| Nc1nc2c(ncn2CCSCCP(=O)(O)O)c(=O)[nH]1 | 4 | 6.40 | 7.00 |  |  |  |  |

More lines, main results first:

| Ratio Ki [2] | pKi [3] | Compound | pKi [1] | pIC50 [4] | viability at 10 µM [5] | viability at 10 µM [6] | pIC50 [7] |
| --- | --- | --- | --- | --- | --- | --- | --- |
| 15 | 5.52 | Nc1nc2c(ncn2CCC[S+]([O-])CP(=O)(O)O)c(=O)[nH]1 (configuration not stated) | 6.70 |  |  |  |  |
| 4 | 5.40 | O=c1[nH]cnc2c1ncn2CC[S+]([O-])CCP(=O)(O)O (configuration not stated) | 6.00 |  |  |  |  |
| 1.3 | 5.85 | Nc1nc2c(ncn2CCCSCP(=O)(O)O)c(=O)[nH]1 | 5.96 |  |  |  |  |
| 0.7 | 6.70 | Nc1nc2c(ncn2CC[S+]([O-])CCP(=O)(O)O)c(=O)[nH]1 (configuration not stated) | 6.52 |  |  |  |  |
| 2.8 | 4.96 | O=c1[nH]cnc2c1ncn2CCC[S+]([O-])CP(=O)(O)O (configuration not stated) | 5.40 |  |  |  |  |
| 25 | 5.30 | O=c1[nH]cnc2c1ncn2CCSCCP(=O)(O)O | 6.70 |  |  |  |  |
| > 26 | < 4.10 | O=c1[nH]cnc2c1ncn2CCCSCP(=O)(O)O | 5.52 |  |  |  |  |
